Measurements taken from ChEMBL document CHEMBL1275252, “First survey of metallo-beta-lactamases in clinical isolates of Pseudomonas aeruginosa in a German university hospital” (2010).

What was measured:
Assay type in all cases: functional
Pseudomonas aeruginosa [1] = assay: Antimicrobial activity against metallo-beta-lactamase-negative Pseudomonas aeruginosa isolate PA460 in presence of Tazobactam
Pseudomonas aeruginosa [2] = assay: Antimicrobial activity against metallo-beta-lactamase-negative Pseudomonas aeruginosa isolate PA459
Procedure, shortened: (§1)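 MBL-negative clinical P. aeruginosa isolates with reduced imipenem susceptibility, collected at the study hospital, some from cystic fibrosis patients. Species identity was confirmed by automated Gram-negative identification card. MIC was read in μg/ml.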

Pseudomonas aeruginosa [3] = assay: Antimicrobial activity against Pseudomonas aeruginosa isolate PA510 expressing VIM-2 beta-lactamase in presence of Tazobactam
Pseudomonas aeruginosa [4] = assay: Antimicrobial activity against Pseudomonas aeruginosa isolate PA510 expressing VIM-2 beta-lactamase
Pseudomonas aeruginosa [5] = assay: Antimicrobial activity against metallo-beta-lactamase-negative Pseudomonas aeruginosa isolate PA494 in presence of Tazobactam
Pseudomonas aeruginosa [6] = assay: Antimicrobial activity against metallo-beta-lactamase-negative Pseudomonas aeruginosa isolate PA509 in presence of Tazobactam
Pseudomonas aeruginosa [7] = assay: Antimicrobial activity against Pseudomonas aeruginosa isolate PA500 expressing VIM-1 beta-lactamase in presence of Tazobactam
Pseudomonas aeruginosa [8] = assay: Antimicrobial activity against Pseudomonas aeruginosa isolate PA462 expressing VIM-2 beta-lactamase in presence of Tazobactam
Pseudomonas aeruginosa [9] = assay: Antimicrobial activity against metallo-beta-lactamase-negative Pseudomonas aeruginosa isolate PA483
Pseudomonas aeruginosa [10] = assay: Antimicrobial activity against metallo-beta-lactamase-negative Pseudomonas aeruginosa isolate PA479
Pseudomonas aeruginosa [11] = assay: Antimicrobial activity against Pseudomonas aeruginosa isolate PA475 expressing VIM-2 beta-lactamase
Pseudomonas aeruginosa [12] = assay: Antimicrobial activity against Pseudomonas aeruginosa isolate PA462 expressing VIM-2 beta-lactamase
Pseudomonas aeruginosa [13] = assay: Antimicrobial activity against Pseudomonas aeruginosa isolate PA475 expressing VIM-2 beta-lactamase in presence of Tazobactam
Pseudomonas aeruginosa [14] = assay: Antimicrobial activity against Pseudomonas aeruginosa isolate PA500 expressing VIM-1 beta-lactamase
Pseudomonas aeruginosa [15] = assay: Antimicrobial activity against Pseudomonas aeruginosa isolate PA465 expressing VIM-2 beta-lactamase
Pseudomonas aeruginosa [16] = assay: Antimicrobial activity against Pseudomonas aeruginosa isolate PA477 expressing VIM-2 beta-lactamase in presence of Tazobactam
Pseudomonas aeruginosa [17] = assay: Antimicrobial activity against Pseudomonas aeruginosa isolate PA469 expressing VIM-2 beta-lactamase in presence of Tazobactam
Pseudomonas aeruginosa [18] = assay: Antimicrobial activity against Pseudomonas aeruginosa isolate PA481 expressing VIM-2 beta-lactamase
Pseudomonas aeruginosa [19] = assay: Antimicrobial activity against metallo-beta-lactamase-negative Pseudomonas aeruginosa isolate PA460
Pseudomonas aeruginosa [20] = assay: Antimicrobial activity against metallo-beta-lactamase-negative Pseudomonas aeruginosa isolate PA507 in presence of Tazobactam
Pseudomonas aeruginosa [21] = assay: Antimicrobial activity against metallo-beta-lactamase-negative Pseudomonas aeruginosa isolate PA509
Pseudomonas aeruginosa [22] = assay: Antimicrobial activity against Pseudomonas aeruginosa isolate PA477 expressing VIM-2 beta-lactamase
Pseudomonas aeruginosa [23] = assay: Antimicrobial activity against Pseudomonas aeruginosa isolate PA399 expressing VIM-2 beta-lactamase in presence of Tazobactam
Pseudomonas aeruginosa [24] = assay: Antimicrobial activity against metallo-beta-lactamase-negative Pseudomonas aeruginosa isolate PA459 in presence of Tazobactam
Pseudomonas aeruginosa [25] = assay: Antimicrobial activity against metallo-beta-lactamase-negative Pseudomonas aeruginosa isolate PA494
Pseudomonas aeruginosa [26] = assay: Antimicrobial activity against Pseudomonas aeruginosa isolate PA481 expressing VIM-2 beta-lactamase in presence of Tazobactam
Pseudomonas aeruginosa [27] = assay: Antimicrobial activity against metallo-beta-lactamase-negative Pseudomonas aeruginosa isolate PA483 in presence of Tazobactam
Pseudomonas aeruginosa [28] = assay: Antimicrobial activity against Pseudomonas aeruginosa isolate PA399 expressing VIM-2 beta-lactamase
Pseudomonas aeruginosa [29] = assay: Antimicrobial activity against Pseudomonas aeruginosa isolate PA469 expressing VIM-2 beta-lactamase
Pseudomonas aeruginosa [30] = assay: Antimicrobial activity against metallo-beta-lactamase-negative Pseudomonas aeruginosa isolate PA479 in presence of Tazobactam
Pseudomonas aeruginosa [31] = assay: Antimicrobial activity against metallo-beta-lactamase-negative Pseudomonas aeruginosa isolate PA507; procedure, shortened: as §1
Pseudomonas aeruginosa [32] = assay: Antimicrobial activity against Pseudomonas aeruginosa isolate PA465 expressing VIM-2 beta-lactamase in presence of Tazobactam

CCN1CCN(C(=O)N[C@@H](C(=O)N[C@@H]2C(=O)N3[C@@H]2SC(C)(C)[C@@H]3C(=O)O)c2ccccc2)C(=O)C1=O [PIPERACILLIN]
MIC (Pseudomonas aeruginosa [1]): ≥ 128 µg/mL | MIC (Pseudomonas aeruginosa [2]): ≥ 128 µg/mL | MIC (Pseudomonas aeruginosa [3]): ≥ 128 µg/mL | MIC (Pseudomonas aeruginosa [4]): ≥ 128 µg/mL | MIC (Pseudomonas aeruginosa [5]): ≥ 128 µg/mL | MIC (Pseudomonas aeruginosa [6]): ≥ 128 µg/mL | MIC (Pseudomonas aeruginosa [7]): ≥ 128 µg/mL | MIC (Pseudomonas aeruginosa [8]): ≥ 128 µg/mL | MIC (Pseudomonas aeruginosa [9]): ≥ 128 µg/mL | MIC (Pseudomonas aeruginosa [10]): ≥ 128 µg/mL | MIC (Pseudomonas aeruginosa [11]): ≥ 128 µg/mL | MIC (Pseudomonas aeruginosa [12]): ≥ 128 µg/mL | MIC (Pseudomonas aeruginosa [13]): ≥ 128 µg/mL | MIC (Pseudomonas aeruginosa [14]): ≥ 128 µg/mL | MIC (Pseudomonas aeruginosa [15]): ≥ 128 µg/mL | MIC (Pseudomonas aeruginosa [16]): ≥ 128 µg/mL | MIC (Pseudomonas aeruginosa [17]): ≥ 128 µg/mL | MIC (Pseudomonas aeruginosa [18]): ≥ 128 µg/mL | MIC (Pseudomonas aeruginosa [19]): ≥ 128 µg/mL | MIC (Pseudomonas aeruginosa [20]): ≥ 128 µg/mL | MIC (Pseudomonas aeruginosa [21]): ≥ 128 µg/mL | MIC (Pseudomonas aeruginosa [22]): ≥ 128 µg/mL | MIC (Pseudomonas aeruginosa [23]): ≥ 128 µg/mL | MIC (Pseudomonas aeruginosa [24]): ≥ 128 µg/mL | MIC (Pseudomonas aeruginosa [25]): ≥ 128 µg/mL | MIC (Pseudomonas aeruginosa [26]): ≥ 128 µg/mL | MIC (Pseudomonas aeruginosa [27]): ≥ 128 µg/mL | MIC (Pseudomonas aeruginosa [28]): ≥ 128 µg/mL | MIC (Pseudomonas aeruginosa [29]): ≥ 128 µg/mL | MIC (Pseudomonas aeruginosa [30]): ≥ 128 µg/mL | MIC (Pseudomonas aeruginosa [31]): ≥ 128 µg/mL | MIC (Pseudomonas aeruginosa [32]): 64 µg/mL
